Tests used:
Type in all cases: functional
IGROV-1 = experiment: Growth inhibition of human IGROV1 cells at 1 nM after 96 hrs by MTT assay; set-up: scale not given: the % may be the effect or the level left
UO-31 = experiment: Growth inhibition of human UO31 cells at 10 uM after 96 hrs by MTT assay; set-up: scale not given: the % may be the effect or the level left
OVCAR-4 = experiment: Growth inhibition of human OVCAR4 cells at 10 uM after 96 hrs by MTT assay; set-up: scale not given: the % may be the effect or the level left
OVCAR-3 = experiment: Growth inhibition of human OVCAR-3 cells at 10 uM after 96 hrs by MTT assay; set-up: scale not given: the % may be the effect or the level left
SK-MEL-2 [1] = experiment: Growth inhibition of human SK-MEL-2 cells at 10 uM after 96 hrs by MTT assay; set-up: scale not given: the % may be the effect or the level left
NCI-H522 [2] = experiment: Growth inhibition of human NCI-H522 cells at 10 uM after 96 hrs by MTT assay; set-up: scale not given: the % may be the effect or the level left
NCI-H460 [3] = experiment: Growth inhibition of human NCI-H460 cells at 10 uM after 96 hrs by MTT assay; set-up: scale not given: the % may be the effect or the level left
HCT-15 = experiment: Growth inhibition of human HCT15 cells after 96 hrs by MTT assay; conditions: HCT-15, 96 h
Outline: (§1)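 Run in the NCI 60 human tumour cell line panel as a five-dose assay. GI50 and LC50 were reported for each cell line.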

DU-145 = experiment: Growth inhibition of human DU145 cells at 1 nM after 96 hrs by MTT assay; set-up: scale not given: the % may be the effect or the level left
UACC-62 = experiment: Growth inhibition of human UACC62 cells after 96 hrs by MTT assay; conditions: UACC-62, 96 h
Outline: (§2)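 Tested in the NCI 60-cell-line panel in five-dose format; GI50 and LC50 values reported for each cell line.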

CAKI-1 = experiment: Growth inhibition of human Caki1 cells after 96 hrs by MTT assay; conditions: CAKI-1, 96 h
PC-3 [4] = experiment: Growth inhibition of human PC3 cells after 96 hrs by MTT assay; conditions: PC-3, 96 h; outline: as §2
[5] = Growth inhibition of human Hs 578T cells after 96 hrs by MTT assay; outline: as §1
SR = experiment: Growth inhibition of human SR cells at 10 nM after 96 hrs by MTT assay; set-up: scale not given: the % may be the effect or the level left
NCI-H522 [6] = experiment: Growth inhibition of human NCI-H522 cells after 96 hrs by MTT assay; conditions: NCI-H522, 96 h; outline: as §1
NCI-H460 [7] = experiment: Growth inhibition of human NCI-H460 cells after 96 hrs by MTT assay; conditions: NCI-H460, 96 h; outline: as §1
EKVX = experiment: Growth inhibition of human EKVX cells after 96 hrs by MTT assay; outline: as §1
BT-549 = experiment: Growth inhibition of human BT549 cells at 1 uM after 96 hrs by MTT assay; set-up: scale not given: the % may be the effect or the level left
MDA-MB-231 [8] = experiment: Growth inhibition of human MDA-MB-231 cells at 1 uM after 96 hrs by MTT assay; set-up: scale not given: the % may be the effect or the level left
MCF7 = experiment: Growth inhibition of human MCF7 cells at 1 uM after 96 hrs by MTT assay; set-up: scale not given: the % may be the effect or the level left
MDA-MB-231 [9] = experiment: Growth inhibition of human MDA-MB-231 cells at 100 nM after 96 hrs by MTT assay; set-up: scale not given: the % may be the effect or the level left
PC-3 [10] = experiment: Growth inhibition of human PC3 cells at 100 nM after 96 hrs by MTT assay; set-up: scale not given: the % may be the effect or the level left
A498 = experiment: Growth inhibition of human A498 cells at 100 nM after 96 hrs by MTT assay; set-up: scale not given: the % may be the effect or the level left
UACC-257 = experiment: Growth inhibition of human UACC257 cells at 100 nM after 96 hrs by MTT assay; set-up: scale not given: the % may be the effect or the level left
SNB-75 = experiment: Growth inhibition of human SNB75 cells at 100 nM after 96 hrs by MTT assay; set-up: scale not given: the % may be the effect or the level left
SF-268 = experiment: Growth inhibition of human SF268 cells at 100 nM after 96 hrs by MTT assay; set-up: scale not given: the % may be the effect or the level left
SW-620 = experiment: Growth inhibition of human SW620 cells at 100 nM after 96 hrs by MTT assay; set-up: scale not given: the % may be the effect or the level left
COLO 205 [11] = experiment: Growth inhibition of human COLO205 cells at 100 nM after 96 hrs by MTT assay; set-up: scale not given: the % may be the effect or the level left
NCI-H460 [12] = experiment: Growth inhibition of human NCI-H460 cells at 100 nM after 96 hrs by MTT assay; set-up: scale not given: the % may be the effect or the level left
MDA-MB-231 [13] = experiment: Growth inhibition of human MDA-MB-231 cells at 10 nM after 96 hrs by MTT assay; set-up: scale not given: the % may be the effect or the level left
RXF 393 = experiment: Growth inhibition of human RXF393 cells at 10 nM after 96 hrs by MTT assay; set-up: scale not given: the % may be the effect or the level left
786-0 = experiment: Growth inhibition of human 786-0 cells at 10 nM after 96 hrs by MTT assay; set-up: scale not given: the % may be the effect or the level left
SK-MEL-2 [14] = experiment: Growth inhibition of human SK-MEL-2 cells at 10 nM after 96 hrs by MTT assay; set-up: scale not given: the % may be the effect or the level left
SNB-19 = experiment: Growth inhibition of human SNB19 cells at 10 nM after 96 hrs by MTT assay; set-up: scale not given: the % may be the effect or the level left
COLO 205 [15] = experiment: Growth inhibition of human COLO205 cells at 10 nM after 96 hrs by MTT assay; set-up: scale not given: the % may be the effect or the level left
NCI-H460 [16] = experiment: Growth inhibition of human NCI-H460 cells at 10 nM after 96 hrs by MTT assay; set-up: scale not given: the % may be the effect or the level left
MDA-MB-435 = experiment: Growth inhibition of human MDA-MB-435 cells at 1 uM after 96 hrs by MTT assay; set-up: scale not given: the % may be the effect or the level left
U-251 = experiment: Growth inhibition of human U251 cells at 1 uM after 96 hrs by MTT assay; set-up: scale not given: the % may be the effect or the level left
HOP-92 = experiment: Growth inhibition of human HOP92 cells at 1 uM after 96 hrs by MTT assay; set-up: scale not given: the % may be the effect or the level left
[17] = read-out: LC50 (the source's name)
[18] = read-out: Log10GI50 (converted)
[19] = read-out: Log10LC50 (converted)

C=C(C)[C@H]1CC=C(C)C2=CO[C@@H](c3ccccc3F)[C@@H]21
Activity (IGROV-1): 91%
Activity (UO-31): 78.96%
Activity (OVCAR-4): 88.01%
Activity (OVCAR-3): 115.72%
Activity (SK-MEL-2 [1]): 71.47%
Activity (NCI-H522 [2]): 58.36%
Activity (NCI-H460 [3]): 92.68%
GI50 (HCT-15; read-out: GI50): 4.38 µM
CC50 (HCT-15; [17]): 51 µM
GI50 (HCT-15; [18]): 4.37 µM
CC50 (HCT-15; [19]): 51.3 µM
TGI (HCT-15; read-out: Log10TGI (converted)): 18.6 µM
TGI (HCT-15; read-out: TGI): 18.6 µM
Activity (DU-145): 88%
GI50 (UACC-62; read-out: GI50): 3.31 µM
CC50 (UACC-62; [17]): 51.5 µM
GI50 (UACC-62; [18]): 3.31 µM
CC50 (UACC-62; [19]): 51.3 µM
TGI (UACC-62; read-out: Log10TGI (converted)): 18.2 µM
TGI (UACC-62; read-out: TGI): 18.3 µM
GI50 (CAKI-1; read-out: GI50): 5.5 µM
CC50 (CAKI-1; [17]): > 100 µM
GI50 (CAKI-1; [18]): 5.5 µM
CC50 (CAKI-1; [19]): > 100 µM
TGI (CAKI-1; read-out: Log10TGI (converted)): 39.8 µM
TGI (CAKI-1; read-out: TGI): 39.8 µM
GI50 (PC-3 [4]; read-out: GI50): 2.49 µM
CC50 (PC-3 [4]; [17]): 57.2 µM
GI50 (PC-3 [4]; [18]): 2.51 µM
CC50 (PC-3 [4]; [19]): 57.5 µM
TGI (PC-3 [4]; read-out: Log10TGI (converted)): 16.6 µM
TGI (PC-3 [4]; read-out: TGI): 16.5 µM
GI50 ([5]; read-out: GI50): 2.72 µM
CC50 [5, 17]: > 100 µM
GI50 [5, 18]: 2.69 µM
CC50 [5, 19]: > 100 µM
TGI ([5]; read-out: Log10TGI (converted)): 24.5 µM
TGI ([5]; read-out: TGI): 24.8 µM
Activity (SR): 81%
GI50 (NCI-H522 [6]; read-out: GI50): 3.13 µM
CC50 (NCI-H522 [6]; [17]): 45.5 µM
GI50 (NCI-H522 [6]; [18]): 3.16 µM
CC50 (NCI-H522 [6]; [19]): 45.7 µM
TGI (NCI-H522 [6]; read-out: Log10TGI (converted)): 17.4 µM
TGI (NCI-H522 [6]; read-out: TGI): 17.4 µM
GI50 (NCI-H460 [7]; read-out: GI50): 4.24 µM
CC50 (NCI-H460 [7]; [17]): 43.4 µM
GI50 (NCI-H460 [7]; [18]): 4.27 µM
CC50 (NCI-H460 [7]; [19]): 43.7 µM
TGI (NCI-H460 [7]; read-out: Log10TGI (converted)): 17.4 µM
TGI (NCI-H460 [7]; read-out: TGI): 17.5 µM
GI50 (EKVX; read-out: GI50): 3.37 µM
CC50 (EKVX; [17]): 80.3 µM
GI50 (EKVX; [18]): 3.39 µM
CC50 (EKVX; [19]): 79.4 µM
TGI (EKVX; read-out: Log10TGI (converted)): 19.5 µM
TGI (EKVX; read-out: TGI): 19.4 µM
Activity (BT-549): -6%
Activity (MDA-MB-231 [8]): 43%
Activity (MCF7): 26%
Activity (MDA-MB-231 [9]): 81%
Activity (PC-3 [10]): 70%
Activity (A498): 88%
Activity (UACC-257): 81%
Activity (SNB-75): 84%
Activity (SF-268): 87%
Activity (SW-620): 101%
Activity (COLO 205 [11]): 92%
Activity (NCI-H460 [12]): 82%
Activity (MDA-MB-231 [13]): 89%
Activity (RXF 393): 85%
Activity (786-0): 92%
Activity (SK-MEL-2 [14]): 82%
Activity (SNB-19): 89%
Activity (COLO 205 [15]): 84%
Activity (NCI-H460 [16]): 97%
Activity (MDA-MB-435): 4%
Activity (U-251): 18%
Activity (HOP-92): -14%

From ChEMBL document CHEMBL1153726, “Synthesis and anticancer activity of sclerophytin-inspired hydroisobenzofurans” (Bioorg Med Chem Lett, 2009)
